Positions of bridges follow the written chain, without caps; N, C: chain ends. Residues, ends and D or L forms follow the SMILES beside them.
Key:
[1] = target: Sodium channel protein type 9 subunit alpha (Homo sapiens, UniProt Q15858); assay: Inhibition of human Nav1.7 expressed in HEK293 cells assessed as inward peak current by ion-works quattro patch clamp electrophysiology method; format: cell-based
[2] = target: Sodium channel protein type 5 subunit alpha (Homo sapiens, UniProt Q14524); assay: Inhibition of human Nav1.5 expressed in HEK293 cells assessed as inward peak current by ion-works quattro patch clamp electrophysiology method; format: cell-based
Outline: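 Stable HEK293 line expressing human NaV1.5, recorded by population patch clamp on the IonWorks Quattro.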

Sodium channel protein type 5 subunit alpha, sequence (Q14524 whole entry): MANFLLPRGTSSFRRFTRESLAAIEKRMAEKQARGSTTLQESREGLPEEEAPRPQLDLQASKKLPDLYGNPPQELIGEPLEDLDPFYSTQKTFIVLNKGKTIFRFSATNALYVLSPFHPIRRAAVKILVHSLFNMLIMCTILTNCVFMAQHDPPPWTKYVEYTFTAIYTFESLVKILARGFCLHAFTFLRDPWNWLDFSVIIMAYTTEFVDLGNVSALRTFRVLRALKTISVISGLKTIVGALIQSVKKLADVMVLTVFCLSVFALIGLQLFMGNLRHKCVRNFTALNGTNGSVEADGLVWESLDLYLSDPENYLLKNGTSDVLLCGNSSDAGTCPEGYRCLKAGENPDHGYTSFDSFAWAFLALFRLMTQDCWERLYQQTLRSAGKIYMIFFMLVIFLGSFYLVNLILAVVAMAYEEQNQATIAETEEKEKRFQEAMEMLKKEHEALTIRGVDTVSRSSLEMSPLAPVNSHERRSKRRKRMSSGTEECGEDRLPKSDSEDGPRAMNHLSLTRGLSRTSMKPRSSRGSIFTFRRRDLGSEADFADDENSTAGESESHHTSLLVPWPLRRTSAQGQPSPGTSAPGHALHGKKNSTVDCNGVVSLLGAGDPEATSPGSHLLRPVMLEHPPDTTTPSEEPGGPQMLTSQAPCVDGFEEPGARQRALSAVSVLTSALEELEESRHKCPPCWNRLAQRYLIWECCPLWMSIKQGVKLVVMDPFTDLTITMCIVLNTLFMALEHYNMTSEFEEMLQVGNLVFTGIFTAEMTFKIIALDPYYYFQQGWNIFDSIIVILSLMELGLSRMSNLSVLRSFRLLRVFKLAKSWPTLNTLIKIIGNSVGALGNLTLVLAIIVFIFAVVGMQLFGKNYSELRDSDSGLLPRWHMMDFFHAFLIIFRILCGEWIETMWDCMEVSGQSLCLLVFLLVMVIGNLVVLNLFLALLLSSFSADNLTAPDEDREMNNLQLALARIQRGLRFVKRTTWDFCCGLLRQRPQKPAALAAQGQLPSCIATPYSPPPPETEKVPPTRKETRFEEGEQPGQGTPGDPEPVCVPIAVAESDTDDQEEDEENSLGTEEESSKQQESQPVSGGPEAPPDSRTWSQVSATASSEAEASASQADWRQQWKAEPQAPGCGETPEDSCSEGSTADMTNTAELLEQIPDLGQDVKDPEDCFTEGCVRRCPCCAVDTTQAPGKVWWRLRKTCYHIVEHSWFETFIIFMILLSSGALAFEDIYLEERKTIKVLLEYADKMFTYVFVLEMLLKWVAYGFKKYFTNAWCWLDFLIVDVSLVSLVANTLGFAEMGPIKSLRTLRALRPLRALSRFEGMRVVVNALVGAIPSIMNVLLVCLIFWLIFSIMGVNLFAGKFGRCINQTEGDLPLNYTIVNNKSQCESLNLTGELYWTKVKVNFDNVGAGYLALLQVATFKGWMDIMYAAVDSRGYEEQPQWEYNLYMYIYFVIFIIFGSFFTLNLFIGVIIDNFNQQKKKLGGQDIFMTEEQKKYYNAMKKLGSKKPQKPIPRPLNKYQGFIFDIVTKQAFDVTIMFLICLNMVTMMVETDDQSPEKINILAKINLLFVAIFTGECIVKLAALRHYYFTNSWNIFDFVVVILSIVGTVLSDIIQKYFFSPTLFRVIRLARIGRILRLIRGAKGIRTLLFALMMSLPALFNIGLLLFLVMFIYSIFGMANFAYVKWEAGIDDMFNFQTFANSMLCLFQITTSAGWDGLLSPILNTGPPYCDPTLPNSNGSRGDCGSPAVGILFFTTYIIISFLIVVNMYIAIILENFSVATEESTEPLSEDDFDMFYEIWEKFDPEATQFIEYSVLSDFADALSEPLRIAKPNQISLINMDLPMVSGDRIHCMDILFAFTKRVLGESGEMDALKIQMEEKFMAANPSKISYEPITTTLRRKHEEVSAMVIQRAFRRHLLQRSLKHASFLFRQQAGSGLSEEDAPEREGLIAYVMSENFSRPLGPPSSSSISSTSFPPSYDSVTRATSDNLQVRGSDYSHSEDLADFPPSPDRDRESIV
Sodium channel protein type 9 subunit alpha, sequence (Q15858 whole entry): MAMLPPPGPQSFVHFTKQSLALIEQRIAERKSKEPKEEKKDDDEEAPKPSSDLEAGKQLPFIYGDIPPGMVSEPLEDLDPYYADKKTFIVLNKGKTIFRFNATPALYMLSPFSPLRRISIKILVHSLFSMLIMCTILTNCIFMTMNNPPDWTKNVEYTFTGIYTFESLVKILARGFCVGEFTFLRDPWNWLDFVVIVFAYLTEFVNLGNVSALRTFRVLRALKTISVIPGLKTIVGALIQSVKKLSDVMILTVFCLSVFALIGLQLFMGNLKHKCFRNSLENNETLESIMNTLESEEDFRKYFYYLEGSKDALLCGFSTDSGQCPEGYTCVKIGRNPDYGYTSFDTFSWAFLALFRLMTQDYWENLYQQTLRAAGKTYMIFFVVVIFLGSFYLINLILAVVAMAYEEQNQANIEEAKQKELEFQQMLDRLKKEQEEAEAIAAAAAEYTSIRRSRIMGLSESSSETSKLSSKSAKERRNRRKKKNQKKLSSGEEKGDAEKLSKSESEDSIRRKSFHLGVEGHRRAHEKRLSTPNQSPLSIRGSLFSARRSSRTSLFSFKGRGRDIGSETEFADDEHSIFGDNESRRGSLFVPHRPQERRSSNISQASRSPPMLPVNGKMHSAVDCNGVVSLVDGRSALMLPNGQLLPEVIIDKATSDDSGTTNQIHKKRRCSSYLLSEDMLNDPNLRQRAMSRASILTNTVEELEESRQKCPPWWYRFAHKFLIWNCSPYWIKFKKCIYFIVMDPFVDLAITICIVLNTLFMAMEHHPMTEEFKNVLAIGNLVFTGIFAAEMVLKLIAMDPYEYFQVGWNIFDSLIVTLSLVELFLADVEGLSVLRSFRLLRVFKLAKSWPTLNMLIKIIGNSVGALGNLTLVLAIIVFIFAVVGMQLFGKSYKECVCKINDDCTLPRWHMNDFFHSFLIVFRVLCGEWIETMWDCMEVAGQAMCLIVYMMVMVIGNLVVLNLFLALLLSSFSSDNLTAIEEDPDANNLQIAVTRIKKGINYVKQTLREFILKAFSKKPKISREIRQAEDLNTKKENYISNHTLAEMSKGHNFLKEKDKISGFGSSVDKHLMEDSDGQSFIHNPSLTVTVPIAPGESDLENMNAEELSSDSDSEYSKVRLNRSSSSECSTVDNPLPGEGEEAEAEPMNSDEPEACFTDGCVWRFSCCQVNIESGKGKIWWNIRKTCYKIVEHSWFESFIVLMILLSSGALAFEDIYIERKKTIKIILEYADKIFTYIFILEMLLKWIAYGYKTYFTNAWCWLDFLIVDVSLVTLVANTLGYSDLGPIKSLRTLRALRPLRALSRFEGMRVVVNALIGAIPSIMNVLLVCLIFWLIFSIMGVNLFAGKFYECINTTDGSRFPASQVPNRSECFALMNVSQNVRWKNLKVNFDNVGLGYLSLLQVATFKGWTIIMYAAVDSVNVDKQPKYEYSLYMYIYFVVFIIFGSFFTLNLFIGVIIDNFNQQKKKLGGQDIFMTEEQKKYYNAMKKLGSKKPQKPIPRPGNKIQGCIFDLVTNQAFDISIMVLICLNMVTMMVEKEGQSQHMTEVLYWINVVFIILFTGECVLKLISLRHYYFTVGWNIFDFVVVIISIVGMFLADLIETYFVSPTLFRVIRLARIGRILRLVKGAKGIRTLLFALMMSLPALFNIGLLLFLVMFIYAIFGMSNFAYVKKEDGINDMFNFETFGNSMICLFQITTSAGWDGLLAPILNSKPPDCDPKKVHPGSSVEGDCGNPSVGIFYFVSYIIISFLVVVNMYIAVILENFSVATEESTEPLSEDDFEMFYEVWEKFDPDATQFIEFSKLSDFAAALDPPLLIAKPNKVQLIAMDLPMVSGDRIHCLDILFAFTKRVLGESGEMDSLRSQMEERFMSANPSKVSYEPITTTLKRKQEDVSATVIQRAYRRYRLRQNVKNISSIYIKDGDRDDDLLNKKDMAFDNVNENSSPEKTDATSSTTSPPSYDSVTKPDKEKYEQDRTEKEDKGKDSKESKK

SMILES | IC50 [1] [nM] | IC50 [2] [µM]
CC[C@H](C)[C@@H]1NC(=O)[C@@H]2CSSC[C@@H]3NC(=O)[C@H](C(C)C)NC(=O)[C@H](CC(C)C)NC(=O)[C@H](CC(N)=O)NC(=O)[C@@H]4CCCN4C(=O)[C@H](CCCNC(=N)N)NC(=O)[C@H](CSSC[C@H](NC(=O)[C@@H](N)CC(=O)O)C(=O)N[C@@H](CC(C)C)C(=O)NCC(=O)N[C@@H](Cc4ccccc4)C(=O)N[C@@H](CCSC)C(=O)N[C@@H](CCCNC(=N)N)C(=O)N[C@@H](CCCCN)C(=O)N2)NC(=O)[C@H](CSSC[C@@H](C(=O)N[C@@H](CCCCN)C(=O)N[C@@H](Cc2ccc(O)cc2)C(=O)N[C@H](C(=O)N[C@@H](CCCNC(=N)N)C(N)=O)C(C)C)NC(=O)[C@H](Cc2c[nH]c4ccccc24)NC(=O)[C@H](CCCCN)NC(=O)[C@H](Cc2cnc[nH]2)NC(=O)[C@H]([C@@H](C)O)NC(=O)[C@H](CCCNC(=N)N)NC(=O)[C@H](CO)NC3=O)NC(=O)[C@H](CCCCN)NC(=O)[C@H](CC(=O)O)NC(=O)[C@H](CC(N)=O)NC(=O)[C@H](CC(=O)O)NC(=O)[C@@H]2CCCN2C1=O (H-DCLGFMRKCIPDNDKCCRPNLVCSRTHKWCKYVR-NH2; disulfide 2-17, 9-23, 16-30) | 2350 | > 5
CC[C@H](C)[C@@H]1NC(=O)[C@@H]2CSSC[C@@H]3NC(=O)[C@H](C(C)C)NC(=O)[C@H](CC(C)C)NC(=O)[C@H](CC(N)=O)NC(=O)[C@@H]4CCCN4C(=O)[C@H](CCCNC(=N)N)NC(=O)[C@H](CSSC[C@H](NC(=O)[C@@H](N)CC(=O)O)C(=O)N[C@@H](CC(C)C)C(=O)NCC(=O)N[C@@H](Cc4ccccc4)C(=O)N[C@@H](CCSC)C(=O)N[C@@H](CCCNC(=N)N)C(=O)N[C@@H](CCCCN)C(=O)N2)NC(=O)[C@H](CSSC[C@@H](C(=O)N[C@@H](CCCCN)C(=O)N[C@@H](Cc2ccc(O)cc2)C(=O)N[C@H](C(=O)N[C@@H](Cc2ccccc2)C(N)=O)C(C)C)NC(=O)[C@H](Cc2c[nH]c4ccccc24)NC(=O)[C@H](CCCCN)NC(=O)[C@H](Cc2cnc[nH]2)NC(=O)[C@H]([C@@H](C)O)NC(=O)[C@H](CCCNC(=N)N)NC(=O)[C@H](CO)NC3=O)NC(=O)[C@H](CCCCN)NC(=O)[C@H](CC(=O)O)NC(=O)[C@H](CC(N)=O)NC(=O)[C@H](CCC(=O)O)NC(=O)[C@@H]2CCCN2C1=O (H-DCLGFMRKCIPENDKCCRPNLVCSRTHKWCKYVF-NH2; disulfide 2-17, 9-23, 16-30) | 280 | > 5
CC[C@H](C)[C@@H]1NC(=O)[C@@H]2CSSC[C@@H]3NC(=O)[C@H](C(C)C)NC(=O)[C@H](CC(C)C)NC(=O)[C@H](CC(N)=O)NC(=O)[C@@H]4CCCN4C(=O)[C@H](CCCNC(=N)N)NC(=O)[C@H](CSSC[C@H](NC(=O)[C@@H](N)CC(=O)O)C(=O)N[C@@H](CC(C)C)C(=O)NCC(=O)N[C@@H](Cc4ccccc4)C(=O)N[C@@H](CCSC)C(=O)N[C@@H](CCCNC(=N)N)C(=O)N[C@@H](CCCCN)C(=O)N2)NC(=O)[C@H](CSSC[C@@H](C(=O)N[C@@H](CCCCN)C(=O)N[C@@H](Cc2ccc(O)cc2)C(=O)N[C@H](C(=O)N[C@@H](Cc2ccccc2)C(N)=O)C(C)C)NC(=O)[C@H](Cc2c[nH]c4ccccc24)NC(=O)[C@H](CCCCN)NC(=O)[C@H](Cc2cnc[nH]2)NC(=O)[C@H](CCCCN)NC(=O)[C@H](CCCNC(=N)N)NC(=O)[C@H](CO)NC3=O)NC(=O)[C@H](CCCCN)NC(=O)[C@H](CC(=O)O)NC(=O)[C@H](CC(N)=O)NC(=O)[C@H](CC(=O)O)NC(=O)[C@@H]2CCCN2C1=O (H-DCLGFMRKCIPDNDKCCRPNLVCSRKHKWCKYVF-NH2; disulfide 2-17, 9-23, 16-30) | 40 | > 5
CC[C@H](C)[C@@H]1NC(=O)[C@@H]2CSSC[C@@H]3NC(=O)[C@H](C(C)C)NC(=O)[C@H](CC(C)C)NC(=O)[C@H](CC(N)=O)NC(=O)[C@@H]4CCCN4C(=O)[C@H](CCCNC(=N)N)NC(=O)[C@H](CSSC[C@H](NC(=O)[C@@H](N)CC(=O)O)C(=O)N[C@@H](CC(C)C)C(=O)NCC(=O)N[C@@H](Cc4c[nH]c5ccccc45)C(=O)N[C@@H](CCSC)C(=O)N[C@@H](CCCNC(=N)N)C(=O)N[C@@H](CCCCN)C(=O)N2)NC(=O)[C@H](CSSC[C@@H](C(=O)N[C@@H](CCCCN)C(=O)N[C@@H](Cc2ccc(O)cc2)C(=O)N[C@H](C(=O)N[C@@H](Cc2ccccc2)C(N)=O)C(C)C)NC(=O)[C@H](Cc2c[nH]c4ccccc24)NC(=O)[C@H](CCCCN)NC(=O)[C@H](Cc2cnc[nH]2)NC(=O)[C@H]([C@@H](C)O)NC(=O)[C@H](CCCNC(=N)N)NC(=O)[C@H](CO)NC3=O)NC(=O)[C@H](CCCCN)NC(=O)[C@H](CC(=O)O)NC(=O)[C@H](CC(N)=O)NC(=O)[C@H](CC(=O)O)NC(=O)[C@@H]2CCCN2C1=O (H-DCLGWMRKCIPDNDKCCRPNLVCSRTHKWCKYVF-NH2; disulfide 2-17, 9-23, 16-30) | 200 | > 5
CSCC[C@@H]1NC(=O)[C@H](Cc2ccccc2)NC(=O)CNC(=O)[C@H](CC(C)C)NC(=O)[C@@H](NC(=O)[C@@H](N)CC(=O)O)CSSC[C@@H]2NC(=O)[C@@H]3CSSC[C@@H](C(=O)N[C@@H](CCCCN)C(=O)N[C@@H](Cc4ccc(O)cc4)C(=O)N[C@H](C(=O)N[C@@H](Cc4ccccc4)C(N)=O)C(C)C)NC(=O)[C@H](Cc4c[nH]c5ccccc45)NC(=O)[C@H](CCCCN)NC(=O)[C@H](Cc4cnc[nH]4)NC(=O)[C@H]([C@@H](C)O)NC(=O)[C@H](CCCNC(=N)N)NC(=O)[C@H](CO)NC(=O)[C@H](CSSC[C@H](NC(=O)[C@H](CCCCN)NC(=O)[C@H](CCCNC(=N)N)NC1=O)C(=O)N[C@@H](CCCCN)C(=O)N1CCC[C@H]1C(=O)N[C@@H](CC(=O)O)C(=O)N[C@@H](CC(N)=O)C(=O)N[C@@H](CC(=O)O)C(=O)N[C@@H](CCCCN)C(=O)N3)NC(=O)[C@H](C(C)C)NC(=O)[C@H](CC(C)C)NC(=O)[C@H](CC(N)=O)NC(=O)[C@@H]1CCCN1C(=O)[C@H](CCCNC(=N)N)NC2=O (H-DCLGFMRKCKPDNDKCCRPNLVCSRTHKWCKYVF-NH2; disulfide 2-17, 9-23, 16-30) | 230 | > 5
CC[C@H](C)[C@@H]1NC(=O)[C@@H]2CSSC[C@@H]3NC(=O)[C@H](C(C)C)NC(=O)[C@H](CC(C)C)NC(=O)[C@H](CC(N)=O)NC(=O)[C@@H]4CCCN4C(=O)[C@H](CCCNC(=N)N)NC(=O)[C@H](CSSC[C@H](NC(=O)[C@@H](N)CC(=O)O)C(=O)N[C@@H](CC(C)C)C(=O)NCC(=O)N[C@@H](Cc4ccccc4)C(=O)N[C@@H](CCSC)C(=O)N[C@@H](CCCNC(=N)N)C(=O)N[C@@H](CCCCN)C(=O)N2)NC(=O)[C@H](CSSC[C@@H](C(=O)N[C@@H](CCCCN)C(=O)N[C@@H](Cc2ccc(O)cc2)C(=O)N[C@H](C(=O)N[C@@H](CCCCN)C(N)=O)C(C)C)NC(=O)[C@H](Cc2c[nH]c4ccccc24)NC(=O)[C@H](CCCCN)NC(=O)[C@H](Cc2cnc[nH]2)NC(=O)[C@H]([C@@H](C)O)NC(=O)[C@H](CCCNC(=N)N)NC(=O)[C@H](CO)NC3=O)NC(=O)[C@H](CCCCN)NC(=O)[C@H](CC(=O)O)NC(=O)[C@H](CC(N)=O)NC(=O)[C@H](CC(=O)O)NC(=O)[C@@H]2CCCN2C1=O (H-DCLGFMRKCIPDNDKCCRPNLVCSRTHKWCKYVK-NH2; disulfide 2-17, 9-23, 16-30) | > 5000 | > 5

From ChEMBL document CHEMBL3797186, “Single Residue Substitutions That Confer Voltage-Gated Sodium Ion Channel Subtype Selectivity in the NaV1.7 Inhibitory Peptide GpTx-1” (J Med Chem, 2016)
